In ChEMBL document CHEMBL2146434, “Synthesis and biological evaluation of new amino acid and dipeptide derivatives of neocryptolepine as anticancer agents” (J Med Chem, 2012):
Values belong to the molecule of their own block, whether it stands above or below them.

What was measured:
LoVo = assay: Cytotoxicity against human LoVo cells after 72 hrs by SRB assay; type: functional, cell-based
Outline: (§1)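 IC50 is the compound concentration giving 50% inhibition of cell proliferation. It was determined on normal mouse BALB/3T3 fibroblasts and on human A549, MCF-7 and LoVo cancer lines, with doxorubicin hydrochloride and DiMIQ as reference compounds.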

[1] = Octanol-water partition coefficient, log P of the compound at pH 2.2; type: physicochemical
[2] = Octanol-water partition coefficient, log P of the compound at pH 5; type: physicochemical
Mus musculus [3] = assay: Toxicity in C57BL/6 mouse xenografted with mouse LLC cells assessed as body weight loss at 30 mg/kg/day, sc administered on day 9 to day 12 of tumor implantation; type: organism-based; set-up: route subcutaneous; details: in vivo
Outline: (§2)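 Mouse Lewis lung carcinoma (LLC) cells inoculated sc into mice. Daily dosing from day 9: 15 mg kg⁻¹ day⁻¹ through day 13 or 30 mg kg⁻¹ day⁻¹ through day 12; 25 or 50 mg kg⁻¹ day⁻¹ through day 13. Route is given as ip in tables and text but sc in figure legends. Body weight monitored for loss alongside tumor growth. Single 100 mg/kg cyclophosphamide dose as cytostatic control.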

Mus musculus [4] = assay: Toxicity in C57BL/6 mouse xenografted with mouse LLC cells assessed as body weight loss at 15 mg/kg/day, sc administered on day 9 to day 13 of tumor implantation; type: organism-based; set-up: route subcutaneous; details: in vivo
Outline: (§3)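 Body weight was tracked in C57BL/6 mice bearing subcutaneously inoculated LLC during therapy given daily from day 9 to day 13. A single 100 mg/kg dose of cyclophosphamide served as the cytostatic control group.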

Mus musculus [5] = assay: Toxicity in C57BL/6 mouse xenografted with mouse LLC cells assessed as body weight loss at 30 mg/kg/day, ip administered on day 9 to day 12 of tumor implantation; type: organism-based; set-up: route intraperitoneal; details: in vivo; outline: as §2
KB = assay: Cytotoxicity against human KB cells after 72 hrs by SRB assay; type: functional, cell-based
A549 = assay: Cytotoxicity against human A549 cells after 72 hrs by SRB assay; type: functional, cell-based; details: A549, 72 h; outline: as §1
MCF7 = assay: Cytotoxicity against human MCF7 cells after 72 hrs by SRB assay; type: functional, cell-based; details: MCF7, 72 h; outline: as §1
[6] = tested on: Lewis lung carcinoma cell line; assay: Antineoplastic activity against mouse LLC cells xenografted in C57BL/6 mouse assessed as tumor growth inhibition at 25 mg/kg/day, ip administered on day 10 to day 14 of tumor implantation measured on day 12; type: functional; details: route intraperitoneal, read-out: TGI
Outline: (§4)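 Mice bore Lewis lung carcinoma (LLC) inoculated subcutaneously and received test agents intraperitoneally at 15–50 mg kg⁻¹ day⁻¹ from day 9 or day 10. A single 100 mg/kg cyclophosphamide dose was the cytostatic control. Tumor growth was followed as the group median, and TGI% was calculated from medians versus untreated controls. Significance was tested by nonparametric Kruskal–Wallis multiple comparison, p < 0.05.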

[7] = tested on: Lewis lung carcinoma cell line; assay: Antineoplastic activity against mouse LLC cells xenografted in C57BL/6 mouse assessed as tumor growth inhibition at 25 mg/kg/day, ip administered on day 10 to day 14 of tumor implantation measured on day 14; type: functional; details: route intraperitoneal, read-out: TGI; outline: as §4
[8] = tested on: Lewis lung carcinoma cell line; assay: Antineoplastic activity against mouse LLC cells xenografted in C57BL/6 mouse assessed as tumor growth inhibition at 25 mg/kg/day, ip administered on day 10 to day 14 of tumor implantation measured on day 17; type: functional; details: route intraperitoneal, read-out: TGI; outline: as §4
[9] = tested on: Lewis lung carcinoma cell line; assay: Antineoplastic activity against mouse LLC cells xenografted in C57BL/6 mouse assessed as tumor growth inhibition at 25 mg/kg/day, ip administered on day 10 to day 14 of tumor implantation measured on day 19; type: functional; details: route intraperitoneal, read-out: TGI; outline: as §4
[10] = tested on: Lewis lung carcinoma cell line; assay: Antineoplastic activity against mouse LLC cells xenografted in C57BL/6 mouse assessed as tumor growth inhibition at 25 mg/kg/day, ip administered on day 10 to day 14 of tumor implantation measured on day 21; type: functional; details: route intraperitoneal, read-out: TGI; outline: as §4
[11] = tested on: Lewis lung carcinoma cell line; assay: Antineoplastic activity against mouse LLC cells xenografted in C57BL/6 mouse assessed as tumor growth inhibition at 25 mg/kg/day, ip administered on day 10 to day 14 of tumor implantation measured on day 24; type: functional; details: route intraperitoneal, read-out: TGI; outline: as §4
[12] = tested on: Lewis lung carcinoma cell line; assay: Antineoplastic activity against mouse LLC cells xenografted in C57BL/6 mouse assessed as tumor growth inhibition at 50 mg/kg/day, ip administered on day 10 to day 14 of tumor implantation measured on day 12; type: functional; details: route intraperitoneal, read-out: TGI; outline: as §4
[13] = tested on: Lewis lung carcinoma cell line; assay: Antineoplastic activity against mouse LLC cells xenografted in C57BL/6 mouse assessed as tumor growth inhibition at 50 mg/kg/day, ip administered on day 10 to day 14 of tumor implantation measured on day 14; type: functional; details: route intraperitoneal, read-out: TGI; outline: as §4
[14] = tested on: Lewis lung carcinoma cell line; assay: Antineoplastic activity against mouse LLC cells xenografted in C57BL/6 mouse assessed as tumor growth inhibition at 50 mg/kg/day, ip administered on day 10 to day 14 of tumor implantation measured on day 17; type: functional; details: route intraperitoneal, read-out: TGI; outline: as §4
[15] = tested on: Lewis lung carcinoma cell line; assay: Antineoplastic activity against mouse LLC cells xenografted in C57BL/6 mouse assessed as tumor growth inhibition at 50 mg/kg/day, ip administered on day 10 to day 14 of tumor implantation measured on day 19; type: functional; details: route intraperitoneal, read-out: TGI; outline: as §4
[16] = tested on: Lewis lung carcinoma cell line; assay: Antineoplastic activity against mouse LLC cells xenografted in C57BL/6 mouse assessed as tumor growth inhibition at 50 mg/kg/day, ip administered on day 10 to day 14 of tumor implantation measured on day 21; type: functional; details: route intraperitoneal, read-out: TGI; outline: as §4
[17] = tested on: Lewis lung carcinoma cell line; assay: Antineoplastic activity against mouse LLC cells xenografted in C57BL/6 mouse assessed as tumor growth inhibition at 50 mg/kg/day, ip administered on day 10 to day 14 of tumor implantation measured on day 24; type: functional; details: route intraperitoneal, read-out: TGI; outline: as §4
Mus musculus [18] = assay: Toxicity in C57BL/6 mouse xenografted with mouse LLC cells assessed as body weight loss at 15 mg/kg/day, ip administered on day 9 to day 13 of tumor implantation; type: organism-based; set-up: route intraperitoneal; details: in vivo; outline: as §3
Mus musculus [19] = assay: Toxicity in C57BL/6 mouse xenografted with mouse LLC cells assessed as body weight loss at 25 mg/kg/day, sc administered on day 9 to day 13 of tumor implantation; type: organism-based; set-up: route subcutaneous; details: in vivo; outline: as §3
Mus musculus [20] = assay: Toxicity in C57BL/6 mouse xenografted with mouse LLC cells assessed as body weight loss at 50 mg/kg/day, sc administered on day 9 to day 13 of tumor implantation; type: organism-based; set-up: route subcutaneous; details: in vivo; outline: as §2
[21] = Dissociation constant, pKa of the compound in PBS buffer at 5 uM at pH 2 to 10 by UV-spectrophotometric analysis; type: physicochemical
Outline: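 UV spectrophotometric titration at a final compound concentration of 5 μM. At this concentration the absorbance–concentration relationship stayed linear. pKa was read from spectral changes across pH.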

[22] = Octanol-water partition coefficient, log P of the compound in citric buffer at pH 2.5 by spectrophotometric analysis; type: physicochemical
Outline: (§5)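 Octanol–water partitioning, with log P defined as log(C_octanol/C_water). Compound in the aqueous phase was measured spectrophotometrically, and octanol content was obtained by subtracting the supernatant concentration from the total. Values are the mean of two independent experiments, each run in triplicate.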

[23] = Octanol-water partition coefficient, log P of the compound in PBS buffer at pH 7.4 by spectrophotometric analysis; type: physicochemical; outline: as §5
[24] = Toxicity in human erythrocytes assessed as hemolysis at 0.3 mM after 30 mins by spectrophotometric analysis; type: cell-based, Erythrocyte; details: read-out: Activity
Outline: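 Human erythrocyte suspension under isotonic conditions (pH 7.4, hematocrit 50%). Compound added across a concentration series and incubated 30 min at 37 °C before hemolysis was scored. Mean ± SD of three individual determinations. Statistics by Mann–Whitney U test, p < 0.05.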

[25] = Solubility of the compound in water; type: physicochemical; details: buffer
Mus musculus [26] = assay: Toxicity in C57BL/6 mouse xenografted with mouse LLC cells at 25 to 50 mg/kg/day, ip administered on day 9 to day 13 of tumor implantation; type: organism-based; set-up: route intraperitoneal; details: in vivo; outline: as §2

logP [1]: -1
logP [2]: 2
SMILES: Cc1c2c3ccccc3nc-2n(C)c2ccccc12
IC50 (LoVo): 200 nM

pKa at 5 µM [21]: 7.3
logP [22]: -1.9
logD [23]: -0.1
solubility [25]: soluble
SMILES: Cc1c2c3cc(NC(=O)CNC(=O)[C@@H]4CCCN4)ccc3nc-2n(C)c2ccccc12.Cl.Cl
Activity (Mus musculus [3]): <= 15%
Activity (Mus musculus [4]): <= 15%
Activity (Mus musculus [5]): <= 15%
IC50 (KB): 3730 nM
IC50 (A549): 1150 nM
IC50 (MCF7): 1430 nM
IC50 (LoVo): 980 nM
inhibition in vivo at 25 mg/kg/day [6]: 12.9%
inhibition in vivo at 25 mg/kg/day [7]: 11.6%
inhibition in vivo at 25 mg/kg/day [8]: 0%
inhibition in vivo at 25 mg/kg/day [9]: 3.1%
inhibition in vivo at 25 mg/kg/day [10]: 0%
inhibition in vivo at 25 mg/kg/day [11]: 0%
inhibition in vivo at 50 mg/kg/day [12]: 16.3%
inhibition in vivo at 50 mg/kg/day [13]: 36.5%
inhibition in vivo at 50 mg/kg/day [14]: 18.5%
inhibition in vivo at 50 mg/kg/day [15]: 33.1%
inhibition in vivo at 50 mg/kg/day [16]: 32.5%
inhibition in vivo at 50 mg/kg/day [17]: 8.19%
Activity (Mus musculus [18]): <= 15%
Activity (Mus musculus [19]): <= 15%
Activity (Mus musculus [20]): <= 15%
hemolysis at 0.5 h, 300 µM [24]: 9.97%
Activity (Mus musculus [26]): Non-toxic
